Measured values of several laboratories.
Each line is one published result; the experiments were not run side by side.
Target: Mitogen-activated protein kinase kinase kinase 4 (MAP3K4, Homo sapiens, UniProt Q9Y6R4)

Structure (SMILES) | test | conditions | remaining binding
O=C(N[C@H]1CCCCC/C=C\C2C[C@@]2(C(=O)O)NC(=O)[C@@H]2C[C@@H](Oc3ccncc3)CN2C1=O)OC1CCCC1 (some centres unmarked) | binding, competition with immobilised ligand | 1 µM | 91%
COc1cnc(Nc2cccc(S(N)(=O)=O)c2)nc1N1CCN(c2ccccc2)CC1 | binding, competition with immobilised ligand | 1 µM | 100%
CSc1cccnc1N1CCN(Cc2nc3ccccc3[nH]2)CC1 | cell-free assay, competition with immobilised ligand | 1 µM | 100%
F[C@@H]1CCN(c2nccc(-c3cnn4ncccc34)n2)C1 | binding | 1 µM | 78%
Cc1cnc(Nc2ccc(C(=O)N3CCC(N4CCCC4)CC3)cc2)nc1-c1cc2ccccc2s1 | binding, competition with immobilised ligand | 1 µM | 32%
N[C@@H]1CCN(c2nccc(-c3cnn4ncccc34)n2)C1 | binding | 1 µM | 100%
C[C@@H](c1ccc(-n2cnc3c(N)ncnc32)cc1)N1CCc2nn(C)c(Cc3ccccc3)c2C1=O | binding, competition with immobilised ligand | 0.1 µM | 100%
O=C(NCC1CCOCC1)c1n[nH]cc1NC(=O)c1c(F)cccc1F | binding, competition with immobilised ligand | 1 µM | 100%
O=C(c1ccc(Nc2nccc(-c3cc4ccccc4s3)n2)cc1)N1CCC(N2CCCC2)CC1 | binding, competition with immobilised ligand | 1 µM | 70%
CCN1CCN(Cc2ccc(C(=O)Nc3ccc(C)c(Oc4ccc5c(c4)CC(=O)N5)c3)cc2C(F)(F)F)CC1 | binding, competition with immobilised ligand | 1 µM | 100%
C[C@H](c1ccnc(Nc2nc3ccc(-c4cc(N(C)C)ncn4)cc3[nH]2)c1)N1CCN(C(=O)CC(F)(F)F)CC1 | cell-free assay, competition with immobilised ligand | 0.1 µM | 96%
C[C@@H]1CCN(c2nccc(-c3cnn4ncccc34)n2)C1 | binding | 1 µM | 100%
FC(F)(F)Oc1cccc(-c2cnc3ccc(-c4ccncc4)nn23)c1 | cell-free assay, competition with immobilised ligand | 5 µM | 84%
CC(=O)N1CCC(c2ccc(C(=O)NC3=NCCN3)cc2C(F)(F)F)CC1 | cell-free assay, competition with immobilised ligand | 1 µM | 81%
C[C@@H]1CN(c2ccc3ncc(-c4ccc5[nH]nc(C6CC6)c5c4)n3n2)C[C@H](C)O1 | binding, competition with immobilised ligand | 50 nM | 100%
Cc1nc(N2CC[C@@H](O)C2)ncc1-c1cc(C(F)(F)F)cc2[nH]ncc12 | binding, competition with immobilised ligand | 1 µM | 100%
CN(CCCC(F)(F)F)c1nccc(-c2cnn3ncccc23)n1 | binding | 1 µM | 81%
CN(C)C(=O)Cn1cc(-c2nc(C3(c4ccc(-c5cnc(N)nc5)cc4)CC3)no2)cn1 | cell-free assay, competition with immobilised ligand | 1 µM | 92%
COc1ccnn2ncc(-c3ccnc(N(C)C)n3)c12 | binding | 1 µM | 100%
N#Cc1ccccc1CSc1nnc2c(n1)[nH]c1ccccc12 | binding, competition with immobilised ligand | 10 µM | 100%
O=C(NCCCN1CCOCC1)c1ccc(Nc2ncc(Cl)c(-c3ccc(Cl)s3)n2)cc1 | binding, competition with immobilised ligand | 1 µM | 54%
CCC(=O)N[C@H]1CC[C@@H](C(=O)N(C)c2ccc(-c3nc4ccccc4o3)cc2)C1 | cell-free assay, competition with immobilised ligand | 1 µM | 100%
c1cncc(-c2cccc(Nc3nccc(NC4CCCCC4)n3)c2)c1 | binding, competition with immobilised ligand | 10 µM | 88%
